These results are taken from ChEMBL document CHEMBL1153058, “Cycloaspeptides F and G, Cyclic Pentapeptides from a Cordyceps-colonizing isolate of Isaria farinosa” (2009).

Where a SMILES comes first, the peptide text is derived from it. [ ]: non-standard residue; d: D form. The star is where a group is joined. βGlc = OC[C@H]1O[C@@H](*)[C@H](O)[C@@H](O)[C@@H]1O; NMeY = CN[C@@H](Cc1ccc(O)cc1)C(=O)O; NMeF = CN[C@@H](Cc1ccccc1)C(=O)O; 2Abz = Nc1ccccc1C(=O)O Some results are limits rather than exact numbers.

The test system of one test is MCF7. Briefly: Cytotoxicity against human MCF7 cells after 48 hrs by MTT assay. Format: functional. The conditions noted are these: MCF7, 48 h. The gist of the method:
(§1)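 MTT assay: 10^4 cells per well, attached overnight. Cells exposed for 4 h at 37 °C, 5% CO2, to compound serially diluted in medium from a 10 mg/mL DMSO stock, vehicle 0.2% DMSO. Medium then replaced with fresh DMEM and growth continued 48 h. MTT 0.5 mg/mL added for 3 h in the dark, formazan dissolved in DMSO, absorbance read at 540 nm. GI50 derived.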

The test system of a further test is HeLa. Briefly: Cytotoxicity against human HeLa cells after 48 hrs by MTT assay. It counts as functional. An outline of the steps:
as §1

As for `CC(C)C[C@@H]1NC(=O)[C@H](Cc2ccccc2)N(C)C(=O)[C@H](C)NC(=O)c2ccccc2NC(=O)[C@H](Cc2ccc(O[C@@H]3O[C@H](CO)[C@@H](O)[C@H](O)[C@H]3O)cc2)N(C)C1=O` [Cycloaspeptide F] (cyclo([2Abz]A[NMeF]L[NMeY](βGlc))), the results for the 50% growth inhibitory concentration (GI50) in the test on MCF7 and in the test on HeLa were 18.7 µM and 49.8 µM, respectively.
With `CC(C)C[C@@H]1NC(=O)[C@H](Cc2ccccc2)N(C)C(=O)[C@H](C)NC(=O)c2ccccc2NC(=O)[C@H](Cc2ccc(O)cc2)N(C)C1=O` [CYCLOASPEPTIDE A] (cyclo([2Abz]A[NMeF]L[NMeY])), the results for the 50% growth inhibitory concentration (GI50) with MCF7 and with HeLa were 23.4 µM and 31.2 µM, respectively.
With `O=c1[nH]cc(F)c(=O)[nH]1` [FLUOROURACIL], the GI50 in the test with MCF7 was found to be 15 µM; in the test with HeLa it was 10 µM.
`CS[C@]1(CO)C(=O)N(C)[C@](Cc2ccccc2)(SC)C(=O)N1C` [BISDETHIODI(METHYLTHIO)HYALODENDRIN]: the GI50 was 113 µM in the test with MCF7 and more than 113 µM with HeLa.
In the case of `CC(C)C[C@@H]1NC(=O)[C@H](Cc2ccc(O)cc2)N(C)C(=O)[C@H](C)NC(=O)c2ccccc2NC(=O)[C@H](Cc2ccc(O)cc2)N(C)C1=O` [Cycloaspeptide G] (cyclo([2Abz]A[NMeY]L[NMeY])), the 50% growth inhibitory concentration (GI50) in the test on MCF7 was determined as 15.2 µM; in the test on HeLa, 30.4 µM.
On to `CC(C)C[C@@H]1NC(=O)[C@H](Cc2ccccc2)NC(=O)[C@H](C)NC(=O)c2ccccc2NC(=O)[C@H](Cc2ccc(O)cc2)N(C)C1=O` [cycloaspeptide C] (cyclo([2Abz]AFL[NMeY])), for which the concentration for 50% growth inhibition (GI50) with MCF7 is 31.9 µM; in the test on HeLa, more than 63.4 µM.
